Measurements reported in ChEMBL document CHEMBL1146683, “Antiproliferative activity of various flavonoids and related compounds: additive effect of interferon-alpha2b” (Bioorg Med Chem Lett, 2004).
Activity calls are given as the source filed them. The rule behind the calls is not given here.

Tests used:
WISH [1] = test: In vitro inhibitory activity against the growth of WISH cell derived from human cervical carcinoma was determined; slight effect; assay type: functional, cell-based
WISH [2] = test: (§1) In vitro inhibitory activity against the growth of WISH cell derived from human cervical carcinoma was determined; assay type: functional
Procedure, shortened: (§2)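 WISH cells (HeLa-derived; grown in MEM with 10% FBS, 2 mM L-glutamine and antibiotics), 10,000 per well. Cells exposed 72 h at 37 °C to a concentration series of compound given in DMSO/ethanol (1:10), with controls solvent-matched. Total cell number read colorimetrically as hexosaminidase level. IC50, the molar concentration giving 50% growth inhibition, was taken from dose–response curves.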

WISH [3] = test: In vitro inhibitory activity against the growth of WISH cell derived from human cervical carcinoma was determined; Inactive; assay type: functional, cell-based
WISH [4] = test: as §1; assay type: functional, cell-based; procedure, shortened: as §2
WISH [5] = test: In vitro inhibitory activity against the growth of WISH cell derived from human cervical carcinoma was determined; slight reduction in cell growth; assay type: functional, cell-based

SMILES: O=C(O)/C=C/c1ccccc1
- inhibition (WISH [1]): slight effect

SMILES: O=c1cc(-c2ccc(O)cc2)oc2cc(O)cc(O)c12
- inhibition (WISH [1]): Weak activity

SMILES: O=c1cc(-c2ccccc2)oc2c1ccc1ccccc12
- inhibition (WISH [1]): Weak activity

SMILES: CCOC(=O)/C=C/c1ccc(O)c(O)c1 [ETHYL CAFFEATE]
- Inhibition (WISH [2]): 50%

SMILES: O=C(O)/C=C/c1ccc(O)c(O)c1
- NA (WISH [3]): inactive

SMILES: CCCCOC(=O)/C=C/c1ccc(O)c(O)c1 [BUTYL CAFFEATE]
- IC50 (WISH [4]): ~3000 nM
- Inhibition (WISH [2]): ~70%

SMILES: O=c1cc(-c2ccccc2)oc2cc(O)cc(O)c12
- inhibition (WISH [1]): Weak activity

SMILES: O=C1CC(c2ccccc2)Oc2ccccc21 (stereo not drawn)
- inhibition (WISH [5]): Weak activity

SMILES: COc1cc(OC)c2c(=O)cc(-c3ccccc3)oc2c1
- inhibition (WISH [1]): slight effect

SMILES: O=c1cc(-c2ccccc2[N+](=O)[O-])oc2ccccc12
- IC50 (WISH [4]): ~3000 nM
- Inhibition (WISH [2]): ~70%

SMILES: O=c1cc(-c2ccccc2)oc2ccc3ccccc3c12
- inhibition (WISH [1]): Weak activity

SMILES: O=c1cc(-c2ccccc2)oc2ccccc12
- NA (WISH [3]): inactive

SMILES: O=c1cc(-c2ccccc2[N+](=O)[O-])oc2ccc([N+](=O)[O-])cc12
- IC50 (WISH [4]): ~3000 nM
- Inhibition (WISH [2]): ~70%

SMILES: O=c1c(O)c(-c2ccc(O)c(O)c2)oc2cc(O)cc(O)c12
- inhibition (WISH [1]): Weak activity

SMILES: O=c1cc(-c2ccccc2)oc2ccc([N+](=O)[O-])cc12
- inhibition (WISH [3]): inactive
